In ChEMBL document CHEMBL4270651, “Synthesis and evaluation of new designed multiple ligands directed towards both peroxisome proliferator-activated receptor-γ and angiotensin II type 1 receptor” (Eur J Med Chem, 2018):
Active and inactive are the calls of the source. The calls are words filed in the database; no cut-off is given here.

Legend:
[1] = target: T1, Peroxisome proliferator-activated receptor gamma (Homo sapiens) (UniProt P37231); assay: Transactivation of human PPARgamma expressed in human MCF7 cells harboring pPPRE3-tk-luc reporter at 10 uM after 24 hrs by luciferase reporter gene assay relative to control; format: cell-based
T1 sequence (whole entry): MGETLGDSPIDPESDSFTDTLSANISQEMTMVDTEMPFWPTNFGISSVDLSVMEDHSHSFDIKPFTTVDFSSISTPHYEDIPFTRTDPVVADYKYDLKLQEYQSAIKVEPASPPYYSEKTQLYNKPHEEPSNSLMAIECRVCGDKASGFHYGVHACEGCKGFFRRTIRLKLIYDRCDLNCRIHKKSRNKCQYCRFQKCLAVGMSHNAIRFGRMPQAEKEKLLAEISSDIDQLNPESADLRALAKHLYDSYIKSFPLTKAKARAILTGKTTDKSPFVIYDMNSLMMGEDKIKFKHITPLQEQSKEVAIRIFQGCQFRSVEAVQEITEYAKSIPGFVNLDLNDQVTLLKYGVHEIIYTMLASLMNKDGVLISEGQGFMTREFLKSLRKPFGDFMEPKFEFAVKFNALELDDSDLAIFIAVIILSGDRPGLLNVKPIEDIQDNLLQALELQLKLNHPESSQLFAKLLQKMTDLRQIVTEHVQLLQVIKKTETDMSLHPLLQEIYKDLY
In short: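 MCF-7 cells transfected with a pPPRE3tk-luc reporter are exposed to compound (10μM) for 24 h. Luciferase activity is normalized to β-Gal activity and expressed as fold induction over a solvent control set to 1. Three independent experiments are run, each with duplicate transfections. Values are mean ± s.e.m.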

Rattus norvegicus [2] = species: Rattus norvegicus; assay: Ratio of test compound IC50 to losartan IC50 for bocking activity at AT1 receptor in rat aortic vascular smooth muscle cells assessed as inhibition of angiotensin-2-induced calcium flux
In short: (§1)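 Rat aortic smooth muscle cells. Angiotensin II-mediated intracellular calcium release is followed by fluorescence. A first screen is run at a single concentration. Compounds that pass are retested at various concentrations to derive IC50, with losartan tested in each experiment. Values are expressed as the ratio of the compound's IC50 to losartan's IC50.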

Rattus norvegicus [3] = species: Rattus norvegicus; assay: Blocking activity at AT1 receptor in rat aortic vascular smooth muscle cells assessed as inhibition of angiotensin-2-induced calcium flux at 10 uM preincubated for 20 mins followed by angiotensin-2 addition by Fura-2-AM dye based scanning fluorometric method relative to control; in short: as §1
Rattus norvegicus [4] = assay: Antihypertensive activity in angiotensin 2-induced Wistar rat hypertensive model assessed as reduction in angiotensin 2-induced mean arterial pressure at 6 x 10^-5mol/kg, iv; format: functional, organism-based
In short: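 Adult male Wistar rats; angiotensin II given as i.v. bolus at 10-10 mol/kg, with no pretreatment or after i.v. pretreatment at 6.10−5 mol/kg. Read-out is the change in mean arterial pressure in mm Hg, reported as mean ± sem.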

## CCCCc1nc(Cl)c(/C=C/C(=O)Oc2ccc(CC3SC(=O)NC3=O)cc2)n1Cc1ccc(-c2ccccc2-c2nn[nH]n2)cc1 (configuration not stated)
[1]
  Activity: Active
Rattus norvegicus [2]
  Ratio IC50: 3.2
Rattus norvegicus [3]
  inhibition: > 50%

## Cc1c(C)c2c(c(C)c1OCc1ccc(-c3ccccc3C(=O)O)cc1)CCC(C)(COc1ccc(/C=C3\SC(=O)NC3=O)cc1)O2 (configuration not stated)
[1]
  Activity: Active

## CCCCc1nc(Cl)c(CCCOc2ccc(CC3SC(=O)NC3=O)cc2)n1Cc1ccc(-c2ccccc2-c2nn[nH]n2)cc1 (configuration not stated)
[1]
  Activity: inactive
Rattus norvegicus [2]
  Ratio IC50: 0.4
Rattus norvegicus [3]
  inhibition: > 50%

## Cc1c(C)c2c(c(C)c1OCc1ccc(-c3ccccc3C(=O)O)cc1)CCC(C)(COc1ccc(CC3SC(=O)NC3=O)cc1)O2 (configuration not stated)
[1]
  Activity: Active
Rattus norvegicus [3]
  inhibition: inactive

## O=C1NC(=O)C(Cc2ccc(OCc3cn(Cc4ccc(-c5ccccc5C(=O)O)cc4)cn3)cc2)S1 (configuration not stated)
[1]
  Activity: inactive
Rattus norvegicus [2]
  Ratio IC50: 3.4
Rattus norvegicus [3]
  inhibition: > 50%

## O=C1NC(=O)C(Cc2ccc(OCc3cn(Cc4ccc(-c5ccccc5C(=O)O)cc4)nn3)cc2)S1 (configuration not stated)
[1]
  Activity: inactive
Rattus norvegicus [3]
  inhibition: inactive

## CCCCCS(=O)(=O)NC(=O)/C=C/c1c(Cl)nc(CCCC)n1Cc1ccc(-c2ccccc2-c2nn[nH]n2)cc1
[1]
  Activity: Active
Rattus norvegicus [2]
  Ratio IC50: 11.1
Rattus norvegicus [3]
  inhibition: > 50%

## CCCCc1ncc(CCCOc2ccc(CC3SC(=O)NC3=O)cc2)n1Cc1ccc(-c2ccccc2-c2nn[nH]n2)cc1 (configuration not stated)
[1]
  Activity: inactive
Rattus norvegicus [2]
  Ratio IC50: 1.1
Rattus norvegicus [3]
  inhibition: > 50%

## CCCCc1nc(CCCOc2ccc(CC3SC(=O)NC3=O)cc2)cn1Cc1ccc(-c2ccccc2C(=O)O)cc1 (configuration not stated)
[1]
  Activity: Active
Rattus norvegicus [2]
  Ratio IC50: 16.2
Rattus norvegicus [3]
  inhibition: > 50%

## COC(=O)c1ccccc1N[C@@H](Cc1ccc(OCC2(C)CCc3c(C)c(O)c(C)c(C)c3O2)cc1)C(=O)O (some centres not stated)
[1]
  Activity: Active

## CCCCCCCCCCCCOCc1c(Cl)nc(CCCC)n1Cc1ccc(-c2ccccc2-c2nn[nH]n2)cc1
[1]
  Activity: Active
Rattus norvegicus [2]
  Ratio IC50: 43.2
Rattus norvegicus [3]
  inhibition: > 50%

## COC(=O)c1ccccc1N[C@@H](Cc1ccc(OCC2(C)CCc3c(C)c(OCc4ccc(-c5ccccc5C(=O)O)cc4)c(C)c(C)c3O2)cc1)C(=O)O (some centres not stated)
[1]
  Activity: Active
Rattus norvegicus [3]
  inhibition: inactive

## Cc1c(C)c2c(c(C)c1OCc1ccc(-c3ccccc3C(=O)OC(C)(C)C)cc1)CCC(C)(COc1ccc(/C=C3\SC(=O)NC3=O)cc1)O2 (configuration not stated)
[1]
  Activity: Active

## CCCCc1c(COc2ccc(CC3SC(=O)NC3=O)cc2)nnn1Cc1ccc(-c2ccccc2C(=O)O)cc1 (configuration not stated)
[1]
  Activity: Active
Rattus norvegicus [3]
  inhibition: inactive

## CC(C)(C)OC(=O)c1ccccc1-c1ccc(Cn2cc(CCOc3ccc(CC4SC(=O)NC4=O)cc3)nn2)cc1 (configuration not stated)
[1]
  Activity: Active

## CCCCc1nc(COc2ccc(CC3SC(=O)NC3=O)cc2)cn1Cc1ccc(-c2ccccc2C(=O)O)cc1 (configuration not stated)
[1]
  Activity: Active
Rattus norvegicus [2]
  Ratio IC50: 5
Rattus norvegicus [3]
  inhibition: > 50%

## CCCCc1nc(Cl)c(/C=C/C(=O)Oc2ccc(C[C@H](Nc3ccccc3C(=O)OC)C(=O)O)cc2)n1Cc1ccc(-c2ccccc2-c2nn[nH]n2)cc1
[1]
  Activity: Active
Rattus norvegicus [2]
  Ratio IC50: 3.8
Rattus norvegicus [3]
  inhibition: > 50%

## CCCCc1nc(Cl)c(COc2ccc(CC3SC(=O)NC3=O)cc2)n1Cc1ccc(-c2ccccc2-c2nn[nH]n2)cc1 (configuration not stated)
[1]
  Activity: inactive
Rattus norvegicus [4]
  Activity: Active
Rattus norvegicus [2]
  Ratio IC50: 6.3
Rattus norvegicus [3]
  inhibition: > 50%

## CC(C)(C)OC(=O)c1ccccc1-c1ccc(Cn2cc(COc3ccc(CC4SC(=O)NC4=O)cc3)nn2)cc1 (configuration not stated)
[1]
  Activity: Active

## CCCCc1nc(Cl)c(CO)n1Cc1ccc(-c2ccccc2-c2nnn[nH]2)cc1
[1]
  Activity: inactive
Rattus norvegicus [4]
  Activity: Active
Rattus norvegicus [3]
  inhibition: 78%

## O=C1NC(=O)C(Cc2ccc(OCCc3cn(Cc4ccc(-c5ccccc5C(=O)O)cc4)nn3)cc2)S1 (configuration not stated)
[1]
  Activity: inactive
Rattus norvegicus [3]
  inhibition: inactive

## CCCc1nc2c(C)cc(-c3nc4ccccc4n3C)cc2n1Cc1ccc(-c2ccccc2C(=O)O)cc1
[1]
  Activity: Active

## CCCCc1nc(Cl)c(COc2ccc(/C=C3\SC(=O)NC3=O)cc2)n1Cc1ccc(-c2ccccc2-c2nn[nH]n2)cc1
[1]
  Activity: inactive
Rattus norvegicus [3]
  inhibition: < 50%
